Assays:
[1] = biological target: T1, 5-hydroxytryptamine receptor 3A (Homo sapiens, UniProt P46098); assay: Displacement of [3H]granisetron from 5HT3A receptor expressed in HEK293 cells after 24 hrs by scintillation counting in presence of quipazine; format: cell-based
T1 sequence (P46098 whole entry): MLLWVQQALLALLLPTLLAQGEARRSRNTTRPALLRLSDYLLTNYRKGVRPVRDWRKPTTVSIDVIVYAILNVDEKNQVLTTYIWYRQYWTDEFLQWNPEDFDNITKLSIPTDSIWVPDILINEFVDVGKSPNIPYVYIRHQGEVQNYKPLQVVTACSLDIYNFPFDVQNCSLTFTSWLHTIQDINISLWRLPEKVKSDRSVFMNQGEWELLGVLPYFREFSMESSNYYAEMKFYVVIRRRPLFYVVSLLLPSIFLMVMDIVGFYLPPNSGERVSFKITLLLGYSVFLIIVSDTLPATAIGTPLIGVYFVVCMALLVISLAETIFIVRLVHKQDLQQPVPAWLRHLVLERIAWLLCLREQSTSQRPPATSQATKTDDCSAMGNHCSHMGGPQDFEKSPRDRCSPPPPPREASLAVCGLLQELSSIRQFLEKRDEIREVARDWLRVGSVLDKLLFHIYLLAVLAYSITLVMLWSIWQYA
In short: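 Nonspecific binding defined with 1 mM quipazine. At least 24 h at 4 °C, GF/B filtration (0.3% PEI presoaked), scintillation counting. Hill-equation fit; Ki from IC50 via Cheng-Prusoff. At least three separate transfection plates.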

[2] = test system: HEK293; assay: Selectivity ratio for recombinant human 5HT2A receptor expressed in HEK-293 cells to 5HT3A receptor expressed in HEK293 cells; format: cell-based
[3] = test system: HEK293; assay: Selectivity ratio for recombinant human nACH alpha4beta2 receptor expressed in SH-SY5Y cells to 5HT3A receptor expressed in HEK293 cells; format: cell-based
[4] = test system: HEK293; assay: Selectivity ratio for recombinant rat 5HT1D receptor expressed in CHO cells to 5HT3A receptor expressed in HEK293 cells; format: cell-based
[5] = test system: HEK293; assay: Selectivity ratio for recombinant human 5HT6 receptor expressed in CHO cells to 5HT3A receptor expressed in HEK293 cells; format: cell-based
[6] = biological target: GABA-A receptor; alpha-1/beta-2/gamma-2 (Homo sapiens) (UniProt P14867+P47870+P18507); assay: Displacement of [3H]muscimol from recombinant human GABAA alpha1beta2gamma2 receptor expressed in CHO cells at 0.1 uM after 120 mins; format: cell-based
In short: (§1)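 Single-point radioligand competition binding at an external contract lab. Reported as percent inhibition of control specific binding: 100 − (measured specific binding / control specific binding) × 100.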

[7] = biological target: 5-hydroxytryptamine receptor 2A (Homo sapiens) (UniProt P28223); assay: Displacement of [125I] +/- DOI from recombinant human 5HT2A receptor expressed in HEK-293 cells at 0.1 uM after 60 mins; format: cell-based; conditions: HEK293; in short: as §1
Chain of 5-hydroxytryptamine receptor 2A (Homo sapiens) (P28223 whole entry): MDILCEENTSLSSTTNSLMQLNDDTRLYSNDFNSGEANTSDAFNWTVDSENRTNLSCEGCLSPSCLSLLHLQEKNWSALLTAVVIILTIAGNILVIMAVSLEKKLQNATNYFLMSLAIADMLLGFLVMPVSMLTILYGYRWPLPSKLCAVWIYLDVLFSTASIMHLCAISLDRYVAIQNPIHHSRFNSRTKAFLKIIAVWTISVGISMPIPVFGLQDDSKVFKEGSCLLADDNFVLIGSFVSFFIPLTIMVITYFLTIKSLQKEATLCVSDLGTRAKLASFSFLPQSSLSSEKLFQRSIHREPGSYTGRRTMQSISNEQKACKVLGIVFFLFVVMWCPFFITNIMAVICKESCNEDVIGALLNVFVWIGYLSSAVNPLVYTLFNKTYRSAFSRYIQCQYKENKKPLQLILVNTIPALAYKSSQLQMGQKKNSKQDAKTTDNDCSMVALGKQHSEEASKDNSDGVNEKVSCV

[8] = biological target: T2, 5-hydroxytryptamine receptor 2C (Homo sapiens) (UniProt P28335); assay: Displacement of [125I] +/- DOI from recombinant human 5HT2C receptor expressed in HEK-293 cells at 0.1 uM after 60 mins; format: cell-based; conditions: HEK293; in short: as §1
T2 sequence (whole entry): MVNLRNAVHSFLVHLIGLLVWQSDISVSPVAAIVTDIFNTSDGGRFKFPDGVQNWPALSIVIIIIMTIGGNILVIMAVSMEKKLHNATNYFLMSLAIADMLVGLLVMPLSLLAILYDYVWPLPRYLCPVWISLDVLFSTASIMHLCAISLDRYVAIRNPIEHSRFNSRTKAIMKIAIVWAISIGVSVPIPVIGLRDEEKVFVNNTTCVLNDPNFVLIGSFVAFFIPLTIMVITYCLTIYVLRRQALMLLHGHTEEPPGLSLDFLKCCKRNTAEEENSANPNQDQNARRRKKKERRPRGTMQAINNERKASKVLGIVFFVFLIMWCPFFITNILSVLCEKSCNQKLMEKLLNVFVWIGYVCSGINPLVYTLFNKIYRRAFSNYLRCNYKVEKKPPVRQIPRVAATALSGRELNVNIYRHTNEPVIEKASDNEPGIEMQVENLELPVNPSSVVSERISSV

[9] = test system: HEK293; assay: Selectivity ratio for recombinant human 5HT2C receptor expressed in HEK-293 to 5HT3A receptor expressed in HEK293 cells; format: cell-based
[10] = biological target: 5-hydroxytryptamine receptor 7 (Homo sapiens) (UniProt P34969); assay: Displacement of [3H]LSD from recombinant human 5HT7 receptor expressed in CHO cells at 0.1 uM after 120 mins; format: cell-based; in short: as §1
Chain of 5-hydroxytryptamine receptor 7 (Homo sapiens) (P34969 whole entry): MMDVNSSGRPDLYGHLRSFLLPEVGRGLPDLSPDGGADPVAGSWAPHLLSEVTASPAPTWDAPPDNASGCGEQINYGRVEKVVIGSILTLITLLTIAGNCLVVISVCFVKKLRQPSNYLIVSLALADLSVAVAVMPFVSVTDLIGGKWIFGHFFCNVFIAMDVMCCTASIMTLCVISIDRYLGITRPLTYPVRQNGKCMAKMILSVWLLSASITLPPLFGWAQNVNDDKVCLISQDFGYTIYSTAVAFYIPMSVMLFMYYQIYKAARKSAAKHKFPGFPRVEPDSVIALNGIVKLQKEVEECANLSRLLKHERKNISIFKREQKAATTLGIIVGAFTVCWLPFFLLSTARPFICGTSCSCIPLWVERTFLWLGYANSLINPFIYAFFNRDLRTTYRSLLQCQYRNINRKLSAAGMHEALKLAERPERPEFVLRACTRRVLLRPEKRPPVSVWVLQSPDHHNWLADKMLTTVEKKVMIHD

[11] = test system: HEK293; assay: Selectivity ratio for recombinant human 5HT2C receptor expressed in HEK-293 cells to 5HT3A receptor expressed in HEK293 cells; format: cell-based
[12] = biological target: 5-hydroxytryptamine receptor 6 (Homo sapiens) (UniProt P50406); assay: Displacement of [3H]LSD from recombinant human 5HT6 receptor expressed in CHO cells at 0.1 uM after 120 mins; format: cell-based; in short: as §1
Chain of 5-hydroxytryptamine receptor 6 (Homo sapiens) (P50406 whole entry): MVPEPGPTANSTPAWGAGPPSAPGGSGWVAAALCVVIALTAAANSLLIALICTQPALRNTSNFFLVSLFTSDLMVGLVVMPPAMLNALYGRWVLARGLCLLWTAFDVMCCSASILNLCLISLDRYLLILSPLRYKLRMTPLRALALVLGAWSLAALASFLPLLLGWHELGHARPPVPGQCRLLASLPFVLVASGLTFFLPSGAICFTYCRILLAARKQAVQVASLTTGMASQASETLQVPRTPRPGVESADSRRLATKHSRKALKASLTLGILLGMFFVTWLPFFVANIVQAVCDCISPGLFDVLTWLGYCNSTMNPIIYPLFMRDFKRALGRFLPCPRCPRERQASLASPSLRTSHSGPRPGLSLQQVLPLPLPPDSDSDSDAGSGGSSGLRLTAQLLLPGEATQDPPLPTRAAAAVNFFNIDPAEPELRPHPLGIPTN

[13] = biological target: 5-hydroxytryptamine receptor 2B (Homo sapiens) (UniProt P41595); assay: Displacement of [125I] +/- DOI from recombinant human 5HT2B receptor expressed in CHO cells at 0.1 uM after 60 mins; format: cell-based; in short: as §1
Chain of 5-hydroxytryptamine receptor 2B (Homo sapiens) (P41595 whole entry): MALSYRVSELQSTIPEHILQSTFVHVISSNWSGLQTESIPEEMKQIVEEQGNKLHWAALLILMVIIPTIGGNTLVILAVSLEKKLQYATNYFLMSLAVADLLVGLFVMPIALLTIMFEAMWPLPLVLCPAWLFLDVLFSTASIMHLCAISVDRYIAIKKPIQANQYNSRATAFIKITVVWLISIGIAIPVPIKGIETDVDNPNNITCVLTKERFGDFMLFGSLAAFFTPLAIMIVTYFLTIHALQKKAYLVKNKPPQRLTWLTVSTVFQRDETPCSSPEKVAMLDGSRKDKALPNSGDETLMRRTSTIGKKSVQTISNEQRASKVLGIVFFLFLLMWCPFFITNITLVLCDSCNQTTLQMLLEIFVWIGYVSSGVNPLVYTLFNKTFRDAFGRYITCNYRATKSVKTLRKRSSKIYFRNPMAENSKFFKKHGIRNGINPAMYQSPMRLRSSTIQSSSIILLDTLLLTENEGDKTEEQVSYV

[14] = biological target: 5-hydroxytryptamine receptor 1B (Rattus norvegicus) (UniProt P28564); assay: Displacement of [125I] CYP from 5HT1B receptor in rat cerebral cortex at 0.1 uM after 120 mins; format: tissue-based; in short: as §1
Chain of 5-hydroxytryptamine receptor 1B (Rattus norvegicus) (P28564 whole entry): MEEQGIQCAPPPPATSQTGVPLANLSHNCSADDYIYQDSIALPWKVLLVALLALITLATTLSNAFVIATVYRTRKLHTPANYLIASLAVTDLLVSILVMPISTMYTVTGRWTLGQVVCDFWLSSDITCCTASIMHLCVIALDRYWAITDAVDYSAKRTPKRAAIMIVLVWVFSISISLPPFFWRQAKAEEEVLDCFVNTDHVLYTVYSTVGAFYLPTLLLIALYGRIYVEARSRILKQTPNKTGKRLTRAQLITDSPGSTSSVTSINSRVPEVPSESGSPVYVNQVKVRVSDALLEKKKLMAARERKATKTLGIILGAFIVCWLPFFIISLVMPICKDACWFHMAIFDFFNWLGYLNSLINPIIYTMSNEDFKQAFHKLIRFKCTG

[15] = biological target: Neuronal acetylcholine receptor; alpha4/beta2 (Homo sapiens) (UniProt P17787+P43681); assay: Displacement of [3H]cytisine from recombinant human nACH alpha4beta2 receptor expressed in SH-SY5Y cells at 0.1 uM after 120 mins; format: cell-based; in short: as §1
[16] = species on record: Rattus norvegicus; assay: Displacement of [3H]strychnine from glycine receptor in rat spinal cord at 0.1 uM after 15 mins; in short: as §1
[17] = biological target: Neuronal acetylcholine receptor subunit alpha-7 (Homo sapiens) (UniProt P36544); assay: Displacement of [3H]epibatidine from recombinant human nACH alpha7 receptor expressed in HEK-293 cells at 0.1 uM after 120 mins; format: cell-based; conditions: HEK293
Chain of Neuronal acetylcholine receptor subunit alpha-7 (Homo sapiens) (P36544 whole entry): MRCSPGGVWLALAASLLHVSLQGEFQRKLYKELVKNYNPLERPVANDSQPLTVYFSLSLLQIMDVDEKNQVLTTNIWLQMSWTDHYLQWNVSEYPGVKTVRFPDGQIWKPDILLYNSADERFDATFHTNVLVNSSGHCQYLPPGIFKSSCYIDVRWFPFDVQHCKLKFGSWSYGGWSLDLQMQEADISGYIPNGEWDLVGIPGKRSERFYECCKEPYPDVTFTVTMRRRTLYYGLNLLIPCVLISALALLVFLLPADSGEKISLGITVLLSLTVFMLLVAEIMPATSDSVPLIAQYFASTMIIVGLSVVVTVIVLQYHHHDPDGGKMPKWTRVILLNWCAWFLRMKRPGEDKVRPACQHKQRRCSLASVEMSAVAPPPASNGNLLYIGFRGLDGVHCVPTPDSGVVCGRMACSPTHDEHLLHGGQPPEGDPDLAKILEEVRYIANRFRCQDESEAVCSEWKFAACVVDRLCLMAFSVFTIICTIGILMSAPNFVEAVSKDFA

[18] = test system: HEK293; assay: Selectivity ratio for recombinant human 5HT1A receptor expressed in HEK-293 to 5HT3A receptor expressed in HEK293 cells; format: cell-based
[19] = test system: HEK293; assay: Selectivity ratio for 5HT1B receptor in rat cerebral cortex to 5HT3A receptor expressed in HEK293 cells; format: cell-based
[20] = biological target: 5-hydroxytryptamine receptor 1D (Rattus norvegicus) (UniProt P28565); assay: Displacement of [3H]serotonin from recombinant rat 5HT1D receptor expressed in CHO cells at 0.1 uM after 60 mins; format: cell-based; in short: as §1
Chain of 5-hydroxytryptamine receptor 1D (Rattus norvegicus) (P28565 whole entry): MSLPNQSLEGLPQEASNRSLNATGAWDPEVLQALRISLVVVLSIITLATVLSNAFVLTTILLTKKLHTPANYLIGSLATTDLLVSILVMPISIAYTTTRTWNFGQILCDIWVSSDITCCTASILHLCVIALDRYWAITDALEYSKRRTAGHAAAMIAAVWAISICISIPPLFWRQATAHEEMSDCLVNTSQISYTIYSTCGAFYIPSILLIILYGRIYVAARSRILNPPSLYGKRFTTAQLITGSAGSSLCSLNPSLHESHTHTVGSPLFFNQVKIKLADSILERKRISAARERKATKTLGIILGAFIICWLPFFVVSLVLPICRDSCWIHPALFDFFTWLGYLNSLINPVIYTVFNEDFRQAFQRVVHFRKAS

[21] = test system: HEK293; assay: Selectivity ratio for recombinant human GABAA alpha1beta2gamma2 receptor expressed in CHO cells to 5HT3A receptor expressed in HEK293 cells; format: cell-based
[22] = biological target: T3, 5-hydroxytryptamine receptor 1A (Homo sapiens) (UniProt P08908); assay: Displacement of [3H]8-OH-DPAT from recombinant human 5HT1A receptor expressed in HEK-293 cells at 0.1 uM after 60 mins; format: cell-based; conditions: HEK293; in short: as §1
T3 sequence (whole entry): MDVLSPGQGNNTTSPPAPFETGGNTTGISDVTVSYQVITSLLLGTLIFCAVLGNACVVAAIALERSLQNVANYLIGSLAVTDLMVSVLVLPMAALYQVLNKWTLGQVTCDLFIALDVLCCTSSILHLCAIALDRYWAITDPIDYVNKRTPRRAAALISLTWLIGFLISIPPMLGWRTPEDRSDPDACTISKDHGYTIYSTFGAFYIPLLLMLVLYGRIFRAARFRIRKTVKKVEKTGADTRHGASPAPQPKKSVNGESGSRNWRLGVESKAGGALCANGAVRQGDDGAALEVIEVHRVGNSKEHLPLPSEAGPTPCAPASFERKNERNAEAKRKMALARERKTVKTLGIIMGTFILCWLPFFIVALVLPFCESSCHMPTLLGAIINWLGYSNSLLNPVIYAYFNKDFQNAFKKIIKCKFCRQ

[23] = test system: HEK293; assay: Selectivity ratio for recombinant human 5HT4E receptor expressed in CHO cells to 5HT3A receptor expressed in HEK293 cells; format: cell-based
[24] = test system: HEK293; assay: Selectivity ratio for recombinant human nACH alpha7 receptor expressed in HEK-293 cells to 5HT3A receptor expressed in HEK293 cells; format: cell-based
[25] = biological target: 5-hydroxytryptamine receptor 4 (Homo sapiens) (UniProt Q13639); assay: Displacement of [3H]GR113808 from recombinant human 5HT4E receptor expressed in CHO cells at 0.1 uM after 60 mins; format: cell-based; in short: as §1
Chain of 5-hydroxytryptamine receptor 4 (Homo sapiens) (Q13639 whole entry): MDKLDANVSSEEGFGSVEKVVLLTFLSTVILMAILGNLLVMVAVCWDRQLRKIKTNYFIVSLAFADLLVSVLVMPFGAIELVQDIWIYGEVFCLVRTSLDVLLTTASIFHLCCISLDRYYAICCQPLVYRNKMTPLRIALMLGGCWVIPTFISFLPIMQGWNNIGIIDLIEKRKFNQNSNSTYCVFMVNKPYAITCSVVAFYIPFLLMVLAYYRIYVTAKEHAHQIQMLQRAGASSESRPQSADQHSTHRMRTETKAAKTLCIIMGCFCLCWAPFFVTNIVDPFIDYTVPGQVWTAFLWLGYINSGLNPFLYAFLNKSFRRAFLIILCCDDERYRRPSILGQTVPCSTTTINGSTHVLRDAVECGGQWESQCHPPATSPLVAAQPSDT

[26] = test system: HEK293; assay: Selectivity ratio for recombinant human 5HT7 receptor expressed in CHO cells to 5HT3A receptor expressed in HEK293 cells; format: cell-based
[27] = test system: HEK293; assay: Selectivity ratio for glycine receptor in rat spinal cord to 5HT3A receptor expressed in HEK293 cells; format: cell-based

CNc1nc(N2CC(N(C)C)C2)nc2ccc(Cl)cc12
Ki [1]: 468 nM

CN1CCN(c2nc(NCc3ccoc3)c3cc(Cl)ccc3n2)CC1
Ki [1]: 2.82 nM

CN1CCN(c2ncc3ccccc3n2)CC1
Ki [1]: 1.35 nM

CNc1nc(N2CC3CCCNC3C2)nc2ccc(Cl)cc12 (stereo not drawn)
Ki [1]: 3550 nM

CNc1nc(N2CCN(C)CC2)nc2ccccc12
Ki [1]: 2.95 nM

CN1CCN(c2ncc3cc(Cl)ccc3n2)CC1
Ki [1]: 7.41 nM

CN1CCN(c2nc(N(C)C)c3cc(Cl)ccc3n2)CC1
Ki [1]: 6.61 nM

CN1CCN(c2cc(N)c3ccccc3n2)CC1
Ki [1]: 1.45 nM

CN1CCN(c2ccc3ccccc3c2)CC1
Ki [1]: 537 nM

CN1CCN(c2nc(NCCO)c3cc(Cl)ccc3n2)CC1
Ki [1]: 14.8 nM

CN1CCN(c2nc3ccccc3c(=O)[nH]2)CC1
Ki [1]: 46.8 nM

CN1CCN(c2nc(NCCc3ccccc3)c3cc(Cl)ccc3n2)CC1
Ki [1]: 79.4 nM

CNc1nc(N2CCCN(C)CC2)nc2ccc(Cl)cc12
Ki [1]: 18.2 nM

CN1CCN(c2ccc3cccc(N)c3n2)CC1
Ki [1]: 331 nM

CN1CCN(c2nc(NCC3CCCCC3)c3cc(Cl)ccc3n2)CC1
Ki [1]: 16600 nM

CN1CCN(c2cc3ccccc3c(N)n2)CC1
Ki [1]: 219 nM

CNc1nc(N2CCN(C)CC2)cc2ccccc12
Ki [1]: 5.89 nM

CN1CCN(c2nc(N)c3cc(Cl)ccc3n2)CC1
Ki [1]: 12 nM

CN1CCN(c2nc(NCc3ccc(N)cc3)c3cc(Cl)ccc3n2)CC1
Ki [1]: 2.69 nM

CC(C)Nc1nc(N2CCN(C)CC2)nc2ccc(Cl)cc12
Ki [1]: 166 nM

CNc1nc(N2CC[C@H](N)C2)nc2ccc(Cl)cc12
Ki [1]: 2340 nM

CN1CCN(c2cc3ccccc3cn2)CC1
Ki [1]: 1.62 nM

CN1CCN(c2ccc3c(N)cccc3n2)CC1
Ki [1]: 204 nM

CN1CCN(c2nc(N)c3ccccc3n2)CC1
Selectivity ratio [2]: 1000
Selectivity ratio [3]: 1000
Selectivity ratio [4]: 1000
Selectivity ratio [5]: 1000
inhibition [6]: < 15%
inhibition [7]: < 15%
inhibition [8]: < 15%
Selectivity ratio [9]: 1000
inhibition [10]: < 15%
Selectivity ratio [11]: 1000
inhibition [12]: < 15%
inhibition [13]: 43%
inhibition [14]: < 15%
inhibition [15]: < 15%
inhibition [16]: < 15%
inhibition [17]: 31%
Selectivity ratio [18]: 1000
Selectivity ratio [19]: 1000
inhibition [20]: < 15%
Selectivity ratio [21]: 1000
inhibition [22]: < 15%
Selectivity ratio [23]: 1000
Ki [1]: 0.0513 nM
Selectivity ratio [24]: 1000
inhibition [25]: < 15%
Selectivity ratio [26]: 1000
Selectivity ratio [27]: 1000

CNc1nc(NCCC2CCN(C)C2)nc2ccc(Cl)cc12 (stereo not drawn)
Ki [1]: 11700 nM

CN1CCN(c2cnc3ccccc3c2)CC1
Ki [1]: 407 nM

CN1CCN(c2nc(O)c3cc(Cl)ccc3n2)CC1
Ki [1]: 575 nM

CN1CCN(c2cnc3ccccc3n2)CC1
Ki [1]: 4.68 nM

CNc1cc(N2CCN(C)CC2)nc2ccccc12
Ki [1]: 13.5 nM

CNc1nc(N2CCN(C)CC2)nc2ccc(Cl)cc12
Ki [1]: 1.12 nM

CN1CCN(c2ccc3ccccc3n2)CC1
Ki [1]: 0.457 nM

CN1CCN(c2nc(NCc3ccccc3)c3cc(Cl)ccc3n2)CC1
Ki [1]: 13.8 nM
